Reference: ChEMBL document CHEMBL4257576, “4-Iminooxazolidin-2-one as a Bioisostere of the Cyanohydrin Moiety: Inhibitors of Enterovirus 71 3C Protease” (J Med Chem, 2018)
Calls of active or inactive are those of the source. The rule behind the calls is not given here.

Experiments:
[1] = Intrinsic clearance in human liver microsomes at 1 mg/ml in presence of NADPH regenerating system by HPLC analysis; type: ADME, microsome; conditions: read-out: CLH
How it was run: (§1)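 Human and mouse liver microsomes at 1.0 mg/mL. Compound disappearance was tracked over time to give half-life and intrinsic clearance (Clint, µL/min/mg). Data are the mean of triplicates with SD (n = 3).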

[2] = Cytotoxicity in human RD cells assessed as reduction in cell viability incubated for 24 hrs by WST1 assay; type: cell-based
How it was run: (§2)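 Values (EC50, CC50) are the average of three independent experiments, with SEM (n = 3).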

[3] = Half life in human plasma by HPLC analysis; type: ADME, cell-free
How it was run: (§3)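 Compound was incubated in human or mouse plasma and its remaining level followed over time to obtain t1/2. Each point is n = 3 with standard deviation bars.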

Genome polyprotein = Genome polyprotein (Enterovirus A71, UniProt A0A1D8D5K2); test: Inhibition of EV71 3C protease expressed in Escherichia coli BL21(DE3) using NMA-IEALFQGPPK(DNP)FR as substrate preincubated for 0.5 hrs followed by substrate addition by fluorescence assay
Sequence of Genome polyprotein (A0A1D8D5K2 whole entry): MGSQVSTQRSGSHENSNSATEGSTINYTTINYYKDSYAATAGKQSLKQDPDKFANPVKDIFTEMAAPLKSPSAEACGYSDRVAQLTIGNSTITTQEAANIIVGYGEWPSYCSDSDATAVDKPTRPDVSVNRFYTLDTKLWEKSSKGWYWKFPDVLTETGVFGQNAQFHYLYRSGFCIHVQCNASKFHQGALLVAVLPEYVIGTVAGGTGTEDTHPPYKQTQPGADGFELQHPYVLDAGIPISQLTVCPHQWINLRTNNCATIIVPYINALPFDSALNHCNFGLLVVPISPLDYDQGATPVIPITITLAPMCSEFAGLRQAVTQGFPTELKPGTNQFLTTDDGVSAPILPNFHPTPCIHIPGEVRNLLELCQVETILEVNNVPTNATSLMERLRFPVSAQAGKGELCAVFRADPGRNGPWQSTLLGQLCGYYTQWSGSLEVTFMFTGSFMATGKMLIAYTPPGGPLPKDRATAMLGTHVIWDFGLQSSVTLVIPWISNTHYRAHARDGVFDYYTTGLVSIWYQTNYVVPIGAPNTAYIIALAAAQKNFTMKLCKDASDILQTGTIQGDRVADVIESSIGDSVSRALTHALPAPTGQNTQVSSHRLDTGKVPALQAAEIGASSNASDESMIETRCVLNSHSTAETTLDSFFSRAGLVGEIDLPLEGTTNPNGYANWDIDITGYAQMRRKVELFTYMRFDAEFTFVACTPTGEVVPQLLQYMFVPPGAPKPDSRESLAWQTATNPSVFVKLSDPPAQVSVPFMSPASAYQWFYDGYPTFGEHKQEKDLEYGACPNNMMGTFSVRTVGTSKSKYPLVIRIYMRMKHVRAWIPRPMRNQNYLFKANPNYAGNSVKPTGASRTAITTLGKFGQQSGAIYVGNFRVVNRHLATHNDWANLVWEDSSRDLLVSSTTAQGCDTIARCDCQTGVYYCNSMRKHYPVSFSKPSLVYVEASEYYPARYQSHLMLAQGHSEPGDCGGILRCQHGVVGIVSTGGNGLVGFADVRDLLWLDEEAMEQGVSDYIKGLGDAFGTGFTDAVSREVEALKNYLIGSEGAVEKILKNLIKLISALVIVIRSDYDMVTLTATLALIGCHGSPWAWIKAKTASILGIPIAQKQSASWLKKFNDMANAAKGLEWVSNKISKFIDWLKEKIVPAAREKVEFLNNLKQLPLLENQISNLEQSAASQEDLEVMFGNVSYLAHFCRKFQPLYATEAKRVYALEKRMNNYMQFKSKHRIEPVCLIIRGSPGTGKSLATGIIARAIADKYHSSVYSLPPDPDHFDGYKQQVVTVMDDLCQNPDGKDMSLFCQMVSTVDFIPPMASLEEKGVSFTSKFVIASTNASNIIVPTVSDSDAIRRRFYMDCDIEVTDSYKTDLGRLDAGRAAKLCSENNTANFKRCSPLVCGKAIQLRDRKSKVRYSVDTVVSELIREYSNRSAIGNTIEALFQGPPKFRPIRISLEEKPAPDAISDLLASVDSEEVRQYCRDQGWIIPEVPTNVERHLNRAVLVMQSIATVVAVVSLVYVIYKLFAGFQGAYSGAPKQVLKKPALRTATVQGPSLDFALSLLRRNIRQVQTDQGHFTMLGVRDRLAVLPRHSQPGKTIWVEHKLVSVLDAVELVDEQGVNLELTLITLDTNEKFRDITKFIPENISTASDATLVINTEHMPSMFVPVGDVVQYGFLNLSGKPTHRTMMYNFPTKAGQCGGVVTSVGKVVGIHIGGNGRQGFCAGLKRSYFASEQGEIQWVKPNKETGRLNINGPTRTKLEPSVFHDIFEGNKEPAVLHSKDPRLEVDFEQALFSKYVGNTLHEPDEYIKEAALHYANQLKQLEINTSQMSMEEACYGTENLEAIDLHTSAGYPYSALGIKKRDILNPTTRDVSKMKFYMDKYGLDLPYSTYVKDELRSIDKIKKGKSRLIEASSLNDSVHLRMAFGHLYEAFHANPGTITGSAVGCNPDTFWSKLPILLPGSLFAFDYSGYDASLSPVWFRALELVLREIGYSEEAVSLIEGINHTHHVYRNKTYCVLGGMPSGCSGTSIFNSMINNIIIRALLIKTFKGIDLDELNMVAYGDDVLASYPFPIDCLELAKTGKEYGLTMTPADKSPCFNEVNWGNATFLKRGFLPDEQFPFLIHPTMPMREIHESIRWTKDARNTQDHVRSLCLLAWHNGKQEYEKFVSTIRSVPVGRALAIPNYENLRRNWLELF
How it was run: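 Values reported as Ki (µM), each the mean of three independent experiments with SEM (n=3).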

[4] = Half life in mouse liver microsomes at 1 mg/ml in presence of NADPH regenerating system by HPLC analysis; type: ADME, microsome; how it was run: as §1
Enterovirus A71 = test: Antiviral activity against Enterovirus A71 infected in human RD cells receiving pEV71-Luc subgenomic replicon stocks from HEK-293T cells; type: functional, organism-based; conditions: Enterovirus A; how it was run: as §2
[5] = Half life in human liver microsomes at 1 mg/ml in presence of NADPH regenerating system by HPLC analysis; type: ADME, microsome; how it was run: as §1
[6] = Intrinsic clearance in mouse liver microsomes at 1 mg/ml in presence of NADPH regenerating system by HPLC analysis; type: ADME, microsome; conditions: read-out: CLH; how it was run: as §1
[7] = Half life in ICR (CD-1) mouse plasma by HPLC analysis; type: ADME, cell-free; how it was run: as §3
[8] = target: Genome polyprotein (Enterovirus A71) (UniProt A0A1D8D5K2); test: Covalent binding affinity to EV71 3C protease expressed in Escherichia coli BL21(DE3) at 2 mg/ml incubated for 2 to 3 hrs and measured after trypsin digestion by LC-MS/MS analysis
Sequence of Genome polyprotein (Enterovirus A71) (A0A1D8D5K2 as listed by the source): as the sequence (A0A1D8D5K2 whole entry) above

[9] = Drug metabolism in ICR (CD-1) mouse plasma by UPLC/Q-TOF-MS analysis; type: ADME, cell-free
How it was run: (§4)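 Compound was incubated with mouse plasma for 60 min. LC/MS followed loss of the parent peak and appearance of a product peak by retention time, and the product was characterized by tandem MS.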

[10] = Drug metabolism in PBS buffer at pH 7.4; type: physicochemical
[11] = Retention time of compound in ICR (CD-1) mouse plasma by UPLC/Q-TOF-MS analysis; type: ADME, cell-free; how it was run: as §4

| Compound | CC50 at 24 h [2] [nM] | Ki (Genome polyprotein) [nM] | EC50 (Enterovirus A71) [nM] | half-life [7] [min] | further results |
| --- | --- | --- | --- | --- | --- |
| Cc1cc(C(=O)N[C@@H](Cc2ccc(F)cc2)C(=O)N[C@@H](C[C@@H]2CCCNC2=O)[C@@H](O)C#N)no1 | > 100000 | 4 | 88 | 7 | microsomal CLint [1]: 87 µL/min/mg; half-life [3]: 11 min; half-life [4]: 6 min; half-life [5]: 8 min; microsomal CLint [6]: 116 µL/min/mg; Activity [8]: inactive |
| CCCN1C(=N)[C@H]([C@H](C[C@@H]2CCCNC2=O)NC(=O)[C@H](Cc2ccc(F)cc2)NC(=O)c2cc(C)on2)OC1=O | > 100000 | 2600 | 12700 | – | – |
| CCCCNC(=O)O[C@@H](C#N)[C@H](C[C@@H]1CCCNC1=O)NC(=O)[C@H](Cc1ccc(F)cc1)NC(=O)c1cc(C)on1 | > 100000 | 450 | 690 | – | – |
| CNC(=O)O[C@@H](C#N)[C@H](C[C@@H]1CCCNC1=O)NC(=O)[C@H](Cc1ccc(F)cc1)NC(=O)c1cc(C)on1 | > 100000 | 71 | 620 | – | – |
| CCNC(=O)O[C@@H](C#N)[C@H](C[C@@H]1CCCNC1=O)NC(=O)[C@H](Cc1ccc(F)cc1)NC(=O)c1cc(C)on1 | > 100000 | 51 | 750 | – | – |
| Cc1cc(C(=O)N[C@@H](Cc2ccc(F)cc2)C(=O)N[C@@H](C[C@@H]2CCCNC2=O)[C@H](C#N)OC(=O)C2CC2)no1 | > 100000 | 560 | 4930 | – | – |
| Cc1cc(C(=O)N[C@@H](Cc2ccc(F)cc2)C(=O)N[C@@H](C[C@@H]2CCCNC2=O)[C@@H](C#N)OC(=O)NC(C)C)no1 | > 100000 | 93 | 1730 | – | – |
| Cc1cc(C(=O)N[C@@H](Cc2ccc(F)cc2)C(=O)N[C@@H](C[C@@H]2CCCNC2=O)[C@H](C#N)OC(=O)C(C)C)no1 | > 100000 | 240 | 2610 | – | – |
| CCNC(=O)O[C@H](C#N)[C@H](C[C@@H]1CCCNC1=O)NC(=O)[C@H](Cc1ccc(F)cc1)NC(=O)c1cc(C)on1 | > 100000 | 190 | 3580 | – | – |
| Cc1cc(C(=O)N[C@@H](Cc2ccc(F)cc2)C(=O)N[C@@H](C[C@@H]2CCCNC2=O)[C@H](C#N)OC(=O)NC(C)C)no1 | > 100000 | 36 | 650 | 31 | Drug metabolism [9]: Metabolite_Detected; Drug metabolism [10]: Metabolite_Detected; Retention_time [11]: 6.41 min |
| CNC(=O)O[C@H](C#N)[C@H](C[C@@H]1CCCNC1=O)NC(=O)[C@H](Cc1ccc(F)cc1)NC(=O)c1cc(C)on1 | > 100000 | 46 | 1000 | – | – |
| Cc1cc(C(=O)N[C@@H](Cc2ccc(F)cc2)C(=O)N[C@@H](C[C@@H]2CCCNC2=O)[C@@H]2OC(=O)N(C)C2=N)no1 | > 100000 | 210 | 1030 | – | – |
| CCN(C)C(=O)O[C@@H](C#N)[C@H](C[C@@H]1CCCNC1=O)NC(=O)[C@H](Cc1ccc(F)cc1)NC(=O)c1cc(C)on1 | > 100000 | – | > 100000 | > 120 | Drug metabolism [10]: Metabolite_Notdetected |
| CCCNC(=O)O[C@@H](C#N)[C@H](C[C@@H]1CCCNC1=O)NC(=O)[C@H](Cc1ccc(F)cc1)NC(=O)c1cc(C)on1 | > 100000 | 85 | 160 | 12 | Drug metabolism [9]: Metabolite_Detected; Drug metabolism [10]: Metabolite_Detected |
| Cc1cc(C(=O)N[C@@H](Cc2ccc(F)cc2)C(=O)N[C@@H](C[C@@H]2CCCNC2=O)[C@H](C#N)OC(=O)N2CCOCC2)no1 | > 100000 | – | > 100000 | > 120 | Drug metabolism [10]: Metabolite_Notdetected |
| CCCNC(=O)O[C@H](C#N)[C@H](C[C@@H]1CCCNC1=O)NC(=O)[C@H](Cc1ccc(F)cc1)NC(=O)c1cc(C)on1 | > 100000 | 183 | 2210 | – | – |
